Measured values published in ChEMBL document CHEMBL3124927, “New C(4)- and C(1)-derivatives of furo[3,4-c]pyridine-3-ones and related compounds: evidence for site-specific inhibition of the constitutive proteasome and its immunoisoform” (Bioorg Med Chem Lett, 2014).
Active and inactive are the calls of the source. The calls are words filed in the database; no cut-off is given here.

Assays:
[1] = target: T1, Proteasome Macropain subunit MB1 (Homo sapiens) (UniProt P28074); assay: Inhibition of 20s immunoproteasome beta 5 subunit chymotrypsin-like activity in human blood monocytes using Suc-LLVY-AMC as substrate at 100 uM preincubated for 2 mins followed by substrate addition by fluorescence assay; assay type: cell-based
T1 sequence (whole entry): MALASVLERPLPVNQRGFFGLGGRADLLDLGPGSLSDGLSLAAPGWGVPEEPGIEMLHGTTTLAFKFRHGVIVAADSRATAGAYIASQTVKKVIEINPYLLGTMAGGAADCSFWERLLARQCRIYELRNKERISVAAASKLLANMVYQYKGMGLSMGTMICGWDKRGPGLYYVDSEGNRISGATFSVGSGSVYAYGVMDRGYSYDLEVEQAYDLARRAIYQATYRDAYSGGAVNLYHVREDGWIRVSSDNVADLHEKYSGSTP
Summary of the method: (§1)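 Purified immunoproteasome 20S fraction, run like the constitutive assay but with a 2-min pre-incubation with inhibitor before adding the respective substrate. Fluorescence read-out. IC50 is from percent inhibition versus concentration, fitted with a Hill-number equation.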

[2] = Inhibition of 20s constitutive proteasome beta 2 subunit trypsin-like activity in rabbit erythrocytes using Boc-LRR-AMC as substrate incubated for 15 mins prior to substrate addition measured after 45 mins by fluorescence assay; assay type: cell-based, Oryctolagus cuniculus
Summary of the method: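 Purified rabbit erythrocyte constitutive 20S fraction, 0.27 nM enzyme, pre-incubated 15 min with or without inhibitor, then Boc-LRR-AMC added. Buffer at pH 7.5. Fluorescence read-out. IC50 is from a plot of percent inhibition against inhibitor concentration, Hill-equation fit.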

[3] = target: T2, Proteasome component C5 (Homo sapiens) (UniProt P20618); assay: Inhibition of 20s immunoproteasome beta 1 subunit caspase-like activity in human blood monocytes using Z-LLE-betaNA as substrate at 100 uM preincubated for 2 mins followed by substrate addition by fluorescence assay; assay type: cell-based; summary of the method: as §1
T2 sequence (whole entry): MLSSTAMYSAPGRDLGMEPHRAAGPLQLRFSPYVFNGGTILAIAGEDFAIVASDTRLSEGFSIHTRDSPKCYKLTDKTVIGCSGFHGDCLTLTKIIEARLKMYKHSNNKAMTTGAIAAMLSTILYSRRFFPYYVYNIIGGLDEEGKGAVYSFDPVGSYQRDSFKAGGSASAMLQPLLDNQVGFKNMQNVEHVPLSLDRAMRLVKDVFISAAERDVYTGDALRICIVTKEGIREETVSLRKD

Oryctolagus cuniculus [4] = species: Oryctolagus cuniculus; assay: Inhibition of 20s constitutive proteasome beta 5 subunit chymotrypsin-like activity in rabbit erythrocytes using Suc-LLVY-AMC as substrate at 50 uM incubated for 15 mins prior to substrate addition measured after 45 mins by fluorescence assay relative to control; assay type: cell-based
Summary of the method: (§2)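 Purified rabbit erythrocyte constitutive 20S fraction, 0.27 nM enzyme, pre-incubated 15 min with or without inhibitor before substrate addition. Buffer pH 7.5: 20 mM Tris, 1 mM DTT, 10% glycerol, 0.02% (w/v) SDS. Fluorescence read-out. IC50 is from a percent inhibition versus concentration plot, fitted with a Hill-type equation.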

Oryctolagus cuniculus [5] = species: Oryctolagus cuniculus; assay: Inhibition of 20s constitutive proteasome beta 1 subunit caspase-like activity in rabbit erythrocytes using Z-LLE-betaNA as substrate at 50 uM incubated for 15 mins prior to substrate addition measured after 45 mins by fluorescence assay relative to control; assay type: cell-based; summary of the method: as §2
HeLa = assay: Cytotoxicity against human HeLa cells assessed as decrease cell attachment after 18 to 72 hrs by XTT assay; assay type: cell-based
Summary of the method: (§3)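 HeLa cells seeded and handled as for the in-cell proteasome assay, then exposed to inhibitor for 18 or 72 h. Viability read as XTT reduction to formazan by mitochondrial dehydrogenases: 3 h with 1 mg/mL XTT, absorbance at 485 nm.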

[6] = test system: mitochondrial dehydrogenase activity (cytotoxicity readout); assay: Cytotoxicity against human HeLa cells assessed as inhibition of mitochondrial dehydrogenase activity at 50 uM after 18 to 72 hrs by XTT assay relative to control; assay type: cell-based; settings: read-out: INH; summary of the method: as §3
[7] = target: Cathepsin B (Homo sapiens) (UniProt P07858); assay: Inhibition of human cathepsin B using Z-RR-AMC as substrate by fluorescence assay
Summary of the method: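 Human cathepsin B fraction, Z-RR-AMC substrate, at 37 °C in 352 mM KH2PO4, 48 mM Na2HPO4, 1 mM EDTA, 1 mM DTT, pH 6. Fluorescence read-out. IC50 is from percent inhibition versus inhibitor concentration.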

[8] = target: Proteasome Macropain subunit (Homo sapiens) (UniProt P49721); assay: Inhibition of 20s immunoproteasome beta 2 subunit trypsin-like activity in human blood monocytes using Boc-LRR-AMC as substrate at 100 to 2000 nM preincubated for 2 mins followed by substrate addition by fluorescence assay; assay type: cell-based; summary of the method: as §1
Sequence of Proteasome Macropain subunit (Homo sapiens) (P49721 whole entry): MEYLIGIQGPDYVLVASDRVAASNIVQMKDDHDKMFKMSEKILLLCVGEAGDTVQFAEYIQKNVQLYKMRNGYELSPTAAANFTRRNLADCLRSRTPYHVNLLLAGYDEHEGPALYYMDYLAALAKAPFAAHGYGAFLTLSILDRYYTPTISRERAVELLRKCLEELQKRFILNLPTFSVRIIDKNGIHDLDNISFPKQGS

[9] = target: T3, Calpain-1 catalytic subunit (Homo sapiens) (UniProt P07384); assay: Inhibition of human calpain-1 using Suc-LLVY-AMC as substrate by fluorescence assay
T3 sequence (whole entry): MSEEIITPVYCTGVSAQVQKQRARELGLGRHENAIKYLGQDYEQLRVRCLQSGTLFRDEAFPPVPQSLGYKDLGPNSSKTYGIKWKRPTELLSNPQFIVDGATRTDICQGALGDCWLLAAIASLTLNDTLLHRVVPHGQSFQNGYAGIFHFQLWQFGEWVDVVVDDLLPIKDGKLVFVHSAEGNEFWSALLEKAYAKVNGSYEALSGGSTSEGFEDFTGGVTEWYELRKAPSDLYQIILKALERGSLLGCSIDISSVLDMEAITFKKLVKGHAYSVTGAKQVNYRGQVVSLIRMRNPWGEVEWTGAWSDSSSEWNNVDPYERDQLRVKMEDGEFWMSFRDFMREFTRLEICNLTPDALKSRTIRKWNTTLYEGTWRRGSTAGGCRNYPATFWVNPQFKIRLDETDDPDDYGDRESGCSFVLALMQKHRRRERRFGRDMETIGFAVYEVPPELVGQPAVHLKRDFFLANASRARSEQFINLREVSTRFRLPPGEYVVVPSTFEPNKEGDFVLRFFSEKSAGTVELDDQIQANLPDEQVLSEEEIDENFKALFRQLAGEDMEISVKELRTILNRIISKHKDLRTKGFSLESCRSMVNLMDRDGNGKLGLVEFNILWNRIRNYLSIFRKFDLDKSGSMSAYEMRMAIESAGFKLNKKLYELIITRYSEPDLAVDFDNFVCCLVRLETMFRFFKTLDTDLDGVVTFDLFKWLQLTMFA
Summary of the method: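 Human calpain I fraction, Suc-LLVY-AMC substrate, at 25 °C in 50 mM Tris, 10 mM DTT with CaCl2, pH 7.2. Fluorescence read-out. IC50 is from percent inhibition versus inhibitor concentration.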

[10] = target: T1, Proteasome Macropain subunit MB1 (Homo sapiens); assay: Inhibition of 20s immunoproteasome beta 5 subunit chymotrypsin-like activity in human blood monocytes using Suc-LLVY-AMC as substrate at 100 to 2000 nM preincubated for 2 mins followed by substrate addition by fluorescence assay; assay type: cell-based; summary of the method: as §1
Oryctolagus cuniculus [11] = species: Oryctolagus cuniculus; assay: Inhibition of 20s constitutive proteasome beta 1 subunit caspase-like activity in rabbit erythrocytes using Z-LLE-betaNA as substrate at 25 uM incubated for 15 mins prior to substrate addition measured after 45 mins by fluorescence assay relative to control; assay type: cell-based; summary of the method: as §2
[12] = Inhibition of 20s constitutive proteasome beta 5 subunit chymotrypsin-like activity in rabbit erythrocytes using Suc-LLVY-AMC as substrate incubated for 15 mins prior to substrate addition measured after 45 mins by fluorescence assay; assay type: cell-based, Oryctolagus cuniculus; summary of the method: as §2

O=c1c2cc(-c3ccccc3)sc2ncn1CCc1ccc(Cl)cc1
inhibition [1]: inactive | IC50 ([2]; read-out: IC50): 9.9 µM | inhibition [3]: inactive

CCN(CC)CC(O)Cn1cnc2sc(-c3ccccc3)cc2c1=O (configuration not stated)
IC50 ([2]; read-out: IC50): 19.4 µM | inhibition (Oryctolagus cuniculus [4]): 36% | inhibition (Oryctolagus cuniculus [5]): 25%

CC1(C)OC(=O)c2c1ccnc2NCc1ccccc1
Activity (HeLa): Toxic | cytotoxicity at 50 µM [6]: 35% | inhibition [7]: inactive | inhibition [8]: inactive | inhibition [9]: inactive | inhibition [10]: inactive

CC1(C)OC(=O)c2c1ccnc2Nc1ccc(S(N)(=O)=O)cc1
IC50 [2]: Not Active | inhibition (Oryctolagus cuniculus [11]): inactive | inhibition [7]: inactive | inhibition [9]: inactive | IC50 [12]: Not Active
